In PMC3797290 (Experimental and Therapeutic Medicine, 2013):

Assays:
MS S. aureus 14–99 = assay: Interaction study, checkerboard titration; assay type: cell-based, Staphylococcus aureus; conditions: antibiotic in combination with RNL (ranalexin)
How it was run: (§1)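 Checkerboard titration of peptide plus clinical antibiotic against representative clinical MS S. aureus isolates in polypropylene microtiter plates. […] Mueller-Hinton broth, inoculum 5×10^5 cfu/ml, 18 h at 35°C in air. MIC is the lowest concentration inhibiting visible growth. FIC index = A/MICA + B/MICB; synergy ≤0.5.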

E. coli ATCC 25922 = assay: Interaction study, checkerboard titration; assay type: cell-based, Escherichia coli; conditions: antibiotic in combination with RNL (ranalexin)
P. aeruginosa = conditions: at 2 mg/l, in vitro, cited from earlier work; for effect on P. aeruginosa at 48 h: incubation continued for 48 h
MS S. aureus 21–99 = assay: Interaction study, checkerboard titration; assay type: cell-based, Staphylococcus aureus; conditions: antibiotic in combination with RNL (ranalexin)
E. coli 7–98 = assay: Interaction study, checkerboard titration; assay type: cell-based, Escherichia coli
MS S. aureus 56–96 = assay: Interaction study, checkerboard titration; assay type: cell-based, Staphylococcus aureus; conditions: antibiotic in combination with RNL (ranalexin)
P. aeruginosa 8–97 = assay: Interaction study, checkerboard titration; assay type: cell-based, Pseudomonas aeruginosa; conditions: antibiotic in combination with RNL (ranalexin)
E. coli 31–97 = assay: Interaction study, checkerboard titration; assay type: cell-based, Escherichia coli
MS S. aureus 15–99 = assay: Interaction study, checkerboard titration; assay type: cell-based, Staphylococcus aureus; conditions: antibiotic in combination with RNL (ranalexin)
How it was run: as §1

[1] = antibiotic in combination with MG II (magainin II)
[2] = antibiotic in combination with RNL (ranalexin)

For `CC[C@H]1OC(=O)[C@H](C)[C@@H](O[C@H]2C[C@@](C)(OC)[C@@H](O)[C@H](C)O2)[C@H](C)[C@@H](O[C@@H]2O[C@H](C)C[C@H](N(C)C)[C@H]2O)[C@](C)(OC)C[C@@H](C)C(=O)[C@H](C)[C@@H](O)[C@]1(C)O` [CLR, clarithromycin], the FIC index (MS S. aureus 14–99) is listed as 0.250, the FIC index (E. coli ATCC 25922) is listed as 0.375 and the “effect on P. aeruginosa cell growth at 24 h” value (P. aeruginosa) is listed as “no effect on cell growth”. For the same compound, the “effect on P. aeruginosa at 48 h” value (P. aeruginosa) was “bactericidal”, the FIC index (MS S. aureus 21–99) was 0.250 and the FIC index (E. coli 7–98; [1]) was 1.500. For the same compound, the FIC index (E. coli 7–98; [2]) was 0.312, the FIC index (MS S. aureus 56–96) was 0.312 and the FIC index (P. aeruginosa 8–97) was 0.375. For the same compound, the FIC index (E. coli 31–97; [1]) was 1.500, the FIC index (E. coli 31–97; [2]) was 0.312 and the FIC index (MS S. aureus 15–99) was 0.187.
With amoxicillin-clavulanate [AMC] the FIC index (MS S. aureus 14–99) was 1.000, the FIC index (E. coli ATCC 25922) was 1.500 and the FIC index (E. coli 7–98; [1]) was 0.187. The FIC index (E. coli 7–98; [2]) was 1.000, the FIC index (P. aeruginosa 8–97) was 1.000 and the FIC index (E. coli 31–97; [1]) was 0.312. For the same compound, the FIC index (MS S. aureus 15–99) was 1.500.
With `CC(C)(O/N=C(\C(=O)N[C@@H]1C(=O)N2C(C(=O)[O-])=C(C[n+]3ccccc3)CS[C@H]12)c1csc(N)n1)C(=O)O` [CAZ, ceftazidime] the FIC index (E. coli 7–98; [1]) was 0.312, the FIC index (P. aeruginosa 8–97) was 1.500 and the FIC index (E. coli 31–97; [1]) was 0.187.
`CO/N=C(\C(=O)N[C@@H]1C(=O)N2C(C(=O)O)=C(CSc3nc(=O)c(=O)[nH]n3C)CS[C@H]12)c1csc(N)n1` [CRO, ceftriaxone] gave an FIC index (MS S. aureus 14–99) of 1.000, an FIC index (E. coli ATCC 25922) of 1.000 and an FIC index (MS S. aureus 21–99) of 1.500. For the same compound, the FIC index (E. coli 7–98; [1]) was 0.250, the FIC index (E. coli 7–98; [2]) was 1.250 and the FIC index (MS S. aureus 56–96) was 1.500. The FIC index (P. aeruginosa 8–97) was 0.750, the FIC index (E. coli 31–97; [1]) was 0.312 and the FIC index (E. coli 31–97; [2]) was 1.250. It also gave an FIC index (MS S. aureus 15–99) of 1.250.
For `C[C@H]1c2cccc(O)c2C(=O)C2=C(O)[C@]3(O)C(=O)C(C(N)=O)=C(O)[C@@H](N(C)C)[C@@H]3[C@@H](O)[C@@H]21` [D, doxycycline], the FIC index (MS S. aureus 14–99) was 0.312, the FIC index (E. coli ATCC 25922) was 0.312 and the FIC index (MS S. aureus 21–99) was 0.187. It also gave an FIC index (E. coli 7–98; [1]) of 2.000, an FIC index (E. coli 7–98; [2]) of 0.312 and an FIC index (MS S. aureus 56–96) of 0.312. It also gave an FIC index (P. aeruginosa 8–97) of 0.312, an FIC index (E. coli 31–97; [1]) of 1.250 and an FIC index (E. coli 31–97; [2]) of 0.375. For the same compound, the FIC index (MS S. aureus 15–99) was 0.250.
With polymyxin E [POL-E] the FIC index (E. coli ATCC 25922) was 0.187, the FIC index (E. coli 7–98; [2]) was 0.312 and the FIC index (P. aeruginosa 8–97) was 0.250. It also gave an FIC index (E. coli 31–97; [1]) of 1.500 and an FIC index (E. coli 31–97; [2]) of 0.250.
Work on `C[C@@H](O)[C@H]1C(=O)N2C(C(=O)O)=C(S[C@@H]3CN[C@H](C(=O)N(C)C)C3)[C@H](C)[C@H]12` [MEM, meropenem] yielded an FIC index (MS S. aureus 14–99) of 1.250, an FIC index (E. coli ATCC 25922) of 0.750 and an FIC index (MS S. aureus 21–99) of 1.500. For the same compound, the FIC index (E. coli 7–98; [1]) was 0.375, the FIC index (E. coli 7–98; [2]) was 1.500 and the FIC index (MS S. aureus 56–96) was 1.250. It also gave an FIC index (P. aeruginosa 8–97) of 1.000, an FIC index (E. coli 31–97; [1]) of 0.375 and an FIC index (E. coli 31–97; [2]) of 1.000. It also gave an FIC index (MS S. aureus 15–99) of 1.500.
Work on `CCN1CCN(C(=O)N[C@@H](C(=O)N[C@@H]2C(=O)N3[C@@H]2SC(C)(C)[C@@H]3C(=O)O)c2ccccc2)C(=O)C1=O` [PIP, piperacillin] yielded an FIC index (E. coli ATCC 25922) of 0.750, an FIC index (E. coli 7–98; [1]) of 0.250 and an FIC index (E. coli 7–98; [2]) of 1.000. The FIC index (P. aeruginosa 8–97) was 1.000, the FIC index (E. coli 31–97; [1]) was 0.312 and the FIC index (E. coli 31–97; [2]) was 1.250.
In the case of `CC[C@H]1OC(=O)[C@H](C)[C@@H](O[C@H]2C[C@@](C)(OC)[C@@H](O)[C@H](C)O2)[C@H](C)[C@@H](O[C@@H]2O[C@H](C)C[C@H](N(C)C)[C@H]2O)[C@](C)(O)C[C@@H](C)C(=O)[C@H](C)[C@@H](O)[C@]1(C)O` [erythromycin], the “effect on P. aeruginosa cell growth at 24 h” value (P. aeruginosa) is given as “no effect on cell growth” and the “effect on P. aeruginosa at 48 h” value (P. aeruginosa) is given as “bactericidal”.
